TRPC6 act – mouse TRPC6 channel activators, primary screen, cell-based, HEK293, membrane potential dye. Short transient receptor potential channel 6 (Mus musculus), Q61143. HEK293-TRPC6 membrane potential dye fluorescence; stronger effect = higher value. B-score at 10 µM. actives 0.13% (n = 310,000). AID 2550, 2010;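 active = B-score of the integrated fluorescence ratio above library mean plus 3 SD, and starting fluorescence ratio within library mean plus 5 SD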;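 note: higher score means more depolarization so channel activation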
TRPC4 act – activators of mouse TRPC4 channel, primary screen, Fluo4 calcium, HEK293 TRPC4beta/mu-opioid cells; B-score at 10 µM; Fluo4 calcium fluorescence; stronger effect = higher value; actives 0.49% (n = 310,000);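 active = B-score above 5 SD of library B-scores, and initial fluorescence ratio not above library mean plus 5 SD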;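 note: positive B-score marks a calcium rise read as TRPC4 activation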
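System: HEK293 cells stably co-expressing mouse TRPC4beta and mu-opioid receptor; Schedule: Fluo4 dye loading 45 min at room temperature, 110 s recording; Detection: Fluo4 fluorescence, kinetic; Evaluation: B-scored integrated calcium fluorescence ratio; Controls: buffer (low) and maximal DAMGO (high).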
TRPC6 inhibitor – mouse TRPC6 channel inhibitors, primary screen, cell-based, HEK293, membrane potential dye | Short transient receptor potential channel 6 (Mus musculus), Q61143 | ACh-evoked depolarization; stronger effect = lower value | B-score at 10 µM | actives 1.1% (n = 310,000) | AID 2553, 2010;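 active = B-score under library mean minus 3 SD, initial fluorescence not abnormally high, positive integrated signal ratio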;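 note: B-score derived from integrated fluorescence ratio over the kinetic read; more negative B-score means stronger inhibition of depolarization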
TRPC4 block – inhibitors of mouse TRPC4 channel, primary screen, Fluo4 calcium, HEK293 TRPC4beta/mu-opioid cells; Short transient receptor potential channel 4 (Mus musculus), Q9QUQ5; DAMGO-evoked Fluo4 calcium flux; stronger effect = lower value; B-score at 10 µM; actives 0.39% (n = 300,000);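 active = B-score over 3 SD under the library average, no early fluorescence shift, positive overall ratio signal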
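Material: HEK293 cells with stable TRPC4beta plus mu-opioid receptor expression; probe or stimulus: DAMGO in two steps, submaximal then maximal; technique: Fluo4 calcium fluorescence by kinetic imaging, 5 s 1 Hz baseline; measure: integrated fluorescence ratio relative to baseline, converted to per-well B score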
Pemphigus Ab inh – inhibitors of pemphigus antibody binding to DSG3, primary screen, biochemical, bead-based, flow cytometry, scFv-GFP. DSG3-coupled beads, scFv-anti-DSG3-GFP binding; stronger effect = lower value. binding (percent of control), % at 10 µM. AID 588358, 2011. actives 0.48% (n = 310,000);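 active = binding more than 3 SD below its plate's average and above zero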;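 note: hits lower antibody fragment binding to DSG3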
Target sequence (P32926 whole entry, looked up, the tested form may be a part): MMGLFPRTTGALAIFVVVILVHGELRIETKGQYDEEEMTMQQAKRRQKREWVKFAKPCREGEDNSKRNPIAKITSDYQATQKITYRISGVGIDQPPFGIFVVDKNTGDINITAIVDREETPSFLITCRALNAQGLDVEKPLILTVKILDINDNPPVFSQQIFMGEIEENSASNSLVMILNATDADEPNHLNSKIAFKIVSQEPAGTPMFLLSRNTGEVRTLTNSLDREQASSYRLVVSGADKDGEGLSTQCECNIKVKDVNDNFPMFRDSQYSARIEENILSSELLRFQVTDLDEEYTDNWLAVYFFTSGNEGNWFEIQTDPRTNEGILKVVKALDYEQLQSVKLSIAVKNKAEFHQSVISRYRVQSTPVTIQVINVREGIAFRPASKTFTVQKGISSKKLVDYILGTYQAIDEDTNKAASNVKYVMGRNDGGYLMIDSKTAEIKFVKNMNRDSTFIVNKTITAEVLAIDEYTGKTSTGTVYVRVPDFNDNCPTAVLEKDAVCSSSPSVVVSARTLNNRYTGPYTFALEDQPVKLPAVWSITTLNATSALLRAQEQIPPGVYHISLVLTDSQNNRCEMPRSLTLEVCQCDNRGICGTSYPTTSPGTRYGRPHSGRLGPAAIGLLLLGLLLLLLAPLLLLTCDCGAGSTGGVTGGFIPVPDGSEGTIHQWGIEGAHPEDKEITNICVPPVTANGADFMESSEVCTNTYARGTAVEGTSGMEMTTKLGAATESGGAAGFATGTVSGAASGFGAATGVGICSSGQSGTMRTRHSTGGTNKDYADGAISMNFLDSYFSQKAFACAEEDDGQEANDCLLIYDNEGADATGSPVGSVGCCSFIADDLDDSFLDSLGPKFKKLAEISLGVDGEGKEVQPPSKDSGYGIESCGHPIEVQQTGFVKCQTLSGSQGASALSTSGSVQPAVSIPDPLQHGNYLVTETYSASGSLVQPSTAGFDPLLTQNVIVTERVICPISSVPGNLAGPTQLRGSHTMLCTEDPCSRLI
TRPC4 PAM – positive allosteric modulators of TRPC4, primary screen, cell-based, mouse TRPC4beta, HEK293 mu-opioid, Fluo-4 calcium. Short transient receptor potential channel 4 (Mus musculus), Q9QUQ5. DAMGO EC20, Fluo-4 Ca2+ flux; stronger effect = higher value. B-score at 10 µM. actives 0.42% (n = 310,000). AID 2227, 2009;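 active = B-score of calcium response area above 5 SD of library B-scores, with initial fluorescence ratio within 5 SD of library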;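 note: B-score of integrated fluorescence ratio over time as area under calcium response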
Starred values were filed as active, the others as inactive; i = inactive; · = no result shown. Rows were chosen to be rich in hits. Some 2.5% of all compounds tested hit in one or more screens of this group.

SMILES	TRPC6 act	TRPC4 act	TRPC6 inhibitor	TRPC4 block	Pemphigus Ab inh	TRPC4 PAM
COC(=O)C1=C(c2c(C)noc2C)C[C@@H]2CC[C@H]1N2C(=O)NCC1CC1	·	·	·	·	108	·
Cc1ccc(-c2nc(N(C)C3CCN(C)CC3)c3ccccc3n2)cc1	i	i	i	i	102	24*
C1=NCCCN2CCCCC12 (stereo not drawn)	·	·	·	·	102	·
Oc1ccc2c3c1O[C@H]1c4oc5ccccc5c4C[C@@]4(O)[C@@H](C2)N(CC2CC2)CC[C@]314	i	i	i	-6*	100	i
Cc1cc(N2CCNCC2)nc2ccccc12	i	i	i	i	103	13*
O=c1[nH]c(=O)n(CCc2ccccc2)c(O)c1C=NC1CC1	i	i	i	i	95	14*
COc1ccc(OC)c(NP(=O)(Oc2ccccc2)Oc2ccccc2)c1	i	i	i	i	122	10*
COc1ccc(C(=O)C2CCCN(Cc3ccc(C)s3)C2)c(OC)c1 (stereo not drawn)	i	i	i	i	108	i
O=[N+]([O-])c1ccc(N2CCNCC2)c(Cl)c1	i	48*	i	i	102	20*
COC(=O)C1=C(c2cccc(OC)c2OC)C[C@@H]2CC[C@H]1N2C(=O)NC(C)C	i	i	i	i	99	i
CCN(CC)C(=O)N[C@H]1C[C@@H]2c3cccc4[nH]cc(c34)C[C@H]2N(C)C1	i	83*	i	i	122	i
COc1ccc2[nH]c(C)c(CCNCc3cn(C)c4ccccc34)c2c1	·	·	·	·	99	·
COc1ccc(C(=O)NC(=S)N2C[C@H]3C[C@H](C2)c2cccc(=O)n2C3)cc1	i	i	i	i	101	i
NC(N)=N/N=C/c1ccc(N(c2ccccc2)c2ccccc2)cc1	i	86*	i	i	101	i
COc1cc2cc(C(=O)N3CC(COS(C)(=O)=O)c4ccc(O)cc43)[nH]c2c(OC)c1OC (stereo not drawn)	·	·	·	·	107	·
CN(C)c1ccc(/C=C/[N+](=O)[O-])cc1	19*	i	i	i	142	i
Cc1ccc2c(c1)C1CN(C)CCC1N2C(=O)c1cccnc1Cl (stereo not drawn)	i	i	i	i	101	i
Cn1cc[n+](C)c1P(=S)(c1ccccc1)c1ccccc1	i	66*	i	i	96	i
CC(C)CC(NC(=O)C1CCCCC1)C(=O)N1CCC2(CC1)OCCO2 (stereo not drawn)	i	i	i	i	·	i
O=C(CCNC(=O)N1C[C@H]2C[C@@H](C1)c1cccc(=O)n1C2)Nc1ccc(F)cc1	i	i	i	i	80*	i
Clc1cccc(N2CCNCC2)n1	i	i	i	i	102	i
Cc1ccc(OP(=O)(Nc2cccc(C)c2)Oc2ccc(C)cc2)cc1	i	i	i	i	102	i
CCCCCCCCn1sccc1=O	·	·	·	·	87*	·
O=C1CC=C2C3CC4N(CCC45c4ccccc4N1C25)CC3=CCO (stereo not drawn)	·	·	·	·	97	·
CC1=CC2OC3CC4OC(=O)C=CC=CC(=O)OCCC(C)C(O)C(=O)OCC2(CC1)C4(C)C31CO1 (stereo not drawn)	·	·	·	·	82	·
SMILES	TRPC6 act	TRPC4 act	TRPC6 inhibitor	TRPC4 block	Pemphigus Ab inh	TRPC4 PAM
COC(=O)C1=C(c2ccc(OC(F)(F)F)cc2)C[C@@H]2CC[C@H]1N2C(=O)NC(C)C	·	·	·	·	99	·
O=C1C(Br)C2CCC1C2C(=O)O (stereo not drawn)	·	·	·	·	101	·
CC(NS(=O)(=O)OCC(Cl)(Cl)Cl)c1ccccc1 (stereo not drawn)	i	i	i	i	101	i
Cc1ccc2c(C)c3ccc4ccccc4c3c[n+]2c1	·	·	·	·	90	·
CCCNC(=O)N1[C@H]2CC[C@@H]1C(C(=O)OC)=C(c1c(C)noc1C)C2	·	·	·	·	102	·
c1ccc2[nH]c(CCNC3CCCCC3)nc2c1	i	65*	i	i	·	i
CC(C)C[C@H](NC(=O)[C@@H]1CCCN1C(=O)[C@@H](N)Cc1ccc(O)cc1)C(=O)NCC(N)=O	i	53*	i	i	·	i
CN1CC(C(=O)c2ccc([N+](=O)[O-])cc2)C(c2ccc(Cl)cc2)C1 (stereo not drawn)	i	i	i	i	91	13*
CCOc1cc(CNCCc2c[nH]c3ccccc23)cc(Cl)c1OC	i	159*	i	i	118	i
CN1CCN(c2c(N)c(=O)oc3ccccc23)CC1	i	i	i	i	97	10*
COc1cccc(O)c1CN1CCCC(C(=O)c2sccc2C)C1 (stereo not drawn)	i	i	i	-9*	110	i
CC(C)CNc1c2c(nc3ccccc13)CCC2	i	i	i	i	88	i
Cc1ccc(-c2cc(-c3ccccc3)cc(-c3ccccc3)[n+]2-c2ccc(C(=O)O)cc2)cc1	i	i	i	i	·	i
CC(=O)O[C@]1(C)C(=O)OC/C2=C/CN(C)CCC(OC(=O)[C@@](O)(C(C)O)C[C@H]1C)C2=O (stereo partly drawn)	i	i	i	i	99	i
CCN(CC)c1nc2c(C)cccn2c(=O)c1C=C1C(=O)NC(=O)NC1=O	i	i	i	i	104	14*
CN1C[C@H](CO)C[C@@H]2c3cccc4[nH]cc(c34)C[C@H]21	i	i	i	i	104	i
FC(F)(F)c1ccc(NC2=NCCCS2)cc1	i	i	i	i	110	i
CN(C)S(=O)(=O)c1cc(NC(=O)COC(=O)Cc2ccccc2)ccc1Cl	i	i	i	i	88*	i
CCCCN1C(=O)NC(=O)C2(Cc3c(nc4ccccn4c3=O)N3CCc4ccccc4C32)C1=O (stereo not drawn)	i	i	i	i	·	57*
C[C@@H]1CN([C@@H](C)CO)C(=O)CCCn2nncc2CO[C@@H]1CN(C)C(=O)Oc1ccccc1	·	·	·	·	106	·

Source: PubChem BioAssay
